Reference: article PMC4561207 (Child's nervous system : ChNS : official journal of the …, 2015)

Assay: Adverse events regardless of attribution
Format: in vivo, human
Method in brief: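 Children with recurrent/refractory CNS tumours took oral drug once daily, continuously, in 28-day cycles. Dosing was stratified by EIACD use, with start/escalation levels 20–40 mg/m² (no EIACD) or 15–32 mg/m² (EIACD). Monitoring included weekly exam, serum chemistries, CBC and urine protein for 8 weeks, and TSH before each cycle. Events other than hypertension were graded by CTCAE v3, later v4.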

SMILES: COc1cc2c(Oc3ccc4[nH]c(C)cc4c3F)ncnc2cc1OCCCN1CCCC1 [cediranib, Cediranib]
- Abdominal pain, events (patients) (grade 1 AE): 5(5)
- Acidosis, events (patients) (grade 1 AE): 7(5)
- Alanine aminotransferase increased, events (patients) (grade 1 AE): 44(25)
- Alkaline phosphatase increased, events (patients) (grade 1 AE): 4(3)
- Anal mucositis, events (patients) (grade 1 AE): 1(1)
- Anal pain, events (patients) (grade 1 AE): 1(1)
- Anemia, events (patients) (grade 1 AE): 4(4)
- Anorexia, events (patients) (grade 1 AE): 9(9)
- Aspartate aminotransferase increased, events (patients) (grade 1 AE): 38(20)
- Back pain, events (patients) (grade 1 AE): 4(3)
- Blood bilirubin increased, events (patients) (grade 1 AE): 17(10)
- Bone pain, events (patients) (grade 1 AE): 1(1)
- Cardiac troponin I increased, events (patients) (grade 1 AE): 1(1)
- Chest wall pain, events (patients) (grade 1 AE): 1(1)
- Cholesterol high, events (patients) (grade 1 AE): 1(1)
- Chronic kidney disease, events (patients) (grade 1 AE): 1(1)
- Constipation, events (patients) (grade 1 AE): 7(4)
- Cough, events (patients) (grade 1 AE): 4(4)
- Creatinine increased, events (patients) (grade 1 AE): 3(2)
- Dehydration, events (patients) (grade 1 AE): 2(2)
- Depression, events (patients) (grade 1 AE): 3(3)
- Diarrhea, events (patients) (grade 1 AE): 44(30)
- Dizziness, events (patients) (grade 1 AE): 3(3)
- Dry mouth, events (patients) (grade 1 AE): 1(1)
- Dry skin, events (patients) (grade 1 AE): 1(1)
- Dyspepsia, events (patients) (grade 1 AE): 3(3)
- Edema face, events (patients) (grade 1 AE): 1(1)
- Edema limbs, events (patients) (grade 1 AE): 2(2)
- Endocrine disorders - Other, specify, events (patients) (grade 1 AE): 1(1)
- Epistaxis, events (patients) (grade 1 AE): 6(5)
- Eye disorders - Other, specify, events (patients) (grade 1 AE): 1(1)
- Fatigue, events (patients) (grade 1 AE): 11(10)
- Fecal incontinence, events (patients) (grade 1 AE): 2(2)
- Fever, events (patients) (grade 1 AE): 2(2)
- GGT increased, events (patients) (grade 1 AE): 1(1)
- Gastritis, events (patients) (grade 1 AE): 2(2)
- Gastrointestinal disorders - Other, specify, events (patients) (grade 1 AE): 1(1)
- Headache, events (patients) (grade 1 AE): 21(12)
- Hematuria, events (patients) (grade 1 AE): 5(3)
- Hemoglobin increased, events (patients) (grade 1 AE): 11(6)
- Hoarseness, events (patients) (grade 1 AE): 1(1)
- Hypercalcemia, events (patients) (grade 1 AE): 6(3)
- Hyperglycemia, events (patients) (grade 1 AE): 19(14)
- Hyperkalemia, events (patients) (grade 1 AE): 3(3)
- Hypermagnesemia, events (patients) (grade 1 AE): 14(9)
- Hypernatremia, events (patients) (grade 1 AE): 8(5)
- Hypertension, events (patients) (grade 1 AE): 21(14)
- Hyperthyroidism, events (patients) (grade 1 AE): 2(2)
- Hypoalbuminemia, events (patients) (grade 1 AE): 25(16)
- Hypocalcemia, events (patients) (grade 1 AE): 23(14)
- Hypoglycemia, events (patients) (grade 1 AE): 5(5)
- Hypokalemia, events (patients) (grade 1 AE): 20(16)
- Hypomagnesemia, events (patients) (grade 1 AE): 8(6)
- Hyponatremia, events (patients) (grade 1 AE): 23(12)
- Hypophosphatemia, events (patients) (grade 1 AE): 15(12)
- Hypothyroidism, events (patients) (grade 1 AE): 10(10)
- INR increased, events (patients) (grade 1 AE): 1(1)
- Investigations - Other, specify, events (patients) (grade 1 AE): 2(2)
- Joint effusion, events (patients) (grade 1 AE): 1(1)
- Leukoencephalopathy, events (patients) (grade 1 AE): 1(1)
- Lymphocyte count decreased, events (patients) (grade 1 AE): 13(10)
- Malaise, events (patients) (grade 1 AE): 3(1)
- Mucositis oral, events (patients) (grade 1 AE): 1(1)
- Myalgia, events (patients) (grade 1 AE): 1(1)
- Nausea, events (patients) (grade 1 AE): 18(13)
- Nervous system disorders - Other, specify, events (patients) (grade 1 AE): 2(2)
- Neutrophil count decreased, events (patients) (grade 1 AE): 13(8)
- Non-cardiac chest pain, events (patients) (grade 1 AE): 2(2)
- Oral pain, events (patients) (grade 1 AE): 2(2)
- Pain in extremity, events (patients) (grade 1 AE): 6(5)
- Pain, events (patients) (grade 1 AE): 3(3)
- Palmar-plantar erythrodysesthesia syndrome, events (patients) (grade 1 AE): 4(4)
- Platelet count decreased, events (patients) (grade 1 AE): 23(17)
- Proteinuria, events (patients) (grade 1 AE): 22(14)
- Rash acneiform, events (patients) (grade 1 AE): 2(2)
- Rash maculo-papular, events (patients) (grade 1 AE): 6(5)
- Rectal pain, events (patients) (grade 1 AE): 1(1)
- Renal and urinary disorders - Other, specify, events (patients) (grade 1 AE): 1(1)
- Respiratory, thoracic and mediastinal disorders - Other, specify, events (patients) (grade 1 AE): 1(1)
- Serum amylase increased, events (patients) (grade 1 AE): 1(1)
- Skin and subcutaneous tissue disorders - Other, specify, events (patients) (grade 1 AE): 1(1)
- Stomach pain, events (patients) (grade 1 AE): 3(3)
- Urinary frequency, events (patients) (grade 1 AE): 2(2)
- Urinary retention, events (patients) (grade 1 AE): 2(2)
- Vascular disorders - Other, specify, events (patients) (grade 1 AE): 2(2)
- Voice alteration, events (patients) (grade 1 AE): 2(2)
- Vomiting, events (patients) (grade 1 AE): 33(19)
- Weight loss, events (patients) (grade 1 AE): 2(2)
- White blood cell decreased, events (patients) (grade 1 AE): 17(14)
- Abdominal pain, events (patients) (grade 2 AE): 5(5)
- Alanine aminotransferase increased, events (patients) (grade 2 AE): 18(10)
- Anemia, events (patients) (grade 2 AE): 1(1)
- Anorexia, events (patients) (grade 2 AE): 6(6)
- Arthralgia, events (patients) (grade 2 AE): 1(1)
- Aspartate aminotransferase increased, events (patients) (grade 2 AE): 4(4)
- Back pain, events (patients) (grade 2 AE): 1(1)
- Blood bilirubin increased, events (patients) (grade 2 AE): 1(1)
- Bone pain, events (patients) (grade 2 AE): 2(2)
- Confusion, events (patients) (grade 2 AE): 1(1)
- Constipation, events (patients) (grade 2 AE): 2(2)
- Cough, events (patients) (grade 2 AE): 1(1)
- Creatinine increased, events (patients) (grade 2 AE): 2(2)
- Dehydration, events (patients) (grade 2 AE): 2(2)
- Diarrhea, events (patients) (grade 2 AE): 16(11)
- Dizziness, events (patients) (grade 2 AE): 2(1)
- Dyspepsia, events (patients) (grade 2 AE): 1(1)
- Dysphasia, events (patients) (grade 2 AE): 1(1)
- Endocrine disorders - Other, specify, events (patients) (grade 2 AE): 1(1)
- Fatigue, events (patients) (grade 2 AE): 10(10)
- Fever, events (patients) (grade 2 AE): 1(1)
- Flushing, events (patients) (grade 2 AE): 3(1)
- Gastrointestinal disorders - Other, specify, events (patients) (grade 2 AE): 1(1)
- Headache, events (patients) (grade 2 AE): 10(7)
- Hemoglobin increased, events (patients) (grade 2 AE): 1(1)
- Hydrocephalus, events (patients) (grade 2 AE): 2(2)
- Hyperglycemia, events (patients) (grade 2 AE): 3(3)
- Hypernatremia, events (patients) (grade 2 AE): 4(1)
- Hypertension, events (patients) (grade 2 AE): 28(28)
- Hypoalbuminemia, events (patients) (grade 2 AE): 9(7)
- Hypocalcemia, events (patients) (grade 2 AE): 3(3)
- Hypoglycemia, events (patients) (grade 2 AE): 1(1)
- Hypomagnesemia, events (patients) (grade 2 AE): 1(1)
- Hypophosphatemia, events (patients) (grade 2 AE): 6(4)
- Hypothyroidism, events (patients) (grade 2 AE): 10(10)
- Hypoxia, events (patients) (grade 2 AE): 1(1)
- Intracranial hemorrhage, events (patients) (grade 2 AE): 4(4)
- Lipase increased, events (patients) (grade 2 AE): 1(1)
- Lymphocyte count decreased, events (patients) (grade 2 AE): 12(8)
- Mucositis oral, events (patients) (grade 2 AE): 2(2)
- Myalgia, events (patients) (grade 2 AE): 2(2)
- Nausea, events (patients) (grade 2 AE): 4(4)
- Nervous system disorders - Other, specify, events (patients) (grade 2 AE): 1(1)
- Neutrophil count decreased, events (patients) (grade 2 AE): 8(5)
- Non-cardiac chest pain, events (patients) (grade 2 AE): 1(1)
- Pain in extremity, events (patients) (grade 2 AE): 3(3)
- Pain, events (patients) (grade 2 AE): 1(1)
- Palmar-plantar erythrodysesthesia syndrome, events (patients) (grade 2 AE): 10(7)
- Pericardial effusion, events (patients) (grade 2 AE): 1(1)
- Peripheral motor neuropathy, events (patients) (grade 2 AE): 2(2)
- Platelet count decreased, events (patients) (grade 2 AE): 3(3)
- Pleural effusion, events (patients) (grade 2 AE): 1(1)
- Proteinuria, events (patients) (grade 2 AE): 15(14)
- Respiratory, thoracic and mediastinal disorders - Other, specify, events (patients) (grade 2 AE): 1(1)
- Reversible posterior leukoencephalopathy syndrome, events (patients) (grade 2 AE): 1(1)
- Seizure, events (patients) (grade 2 AE): 3(3)
- Skin and subcutaneous tissue disorders - Other, specify, events (patients) (grade 2 AE): 1(1)
- Skin ulceration, events (patients) (grade 2 AE): 2(2)
- Urinary retention, events (patients) (grade 2 AE): 1(1)
- Vomiting, events (patients) (grade 2 AE): 6(6)
- Weight loss, events (patients) (grade 2 AE): 2(2)
- White blood cell decreased, events (patients) (grade 2 AE): 5(3)
- Abdominal pain, events (patients) (grade 3 AE): 1(1)
- Alanine aminotransferase increased, events (patients) (grade 3 AE): 7(6)
